Compounds with a hit are over-represented: about 1.5% of the library has one in this group of screens.
CXCR6 inh – CXCR6 receptor inhibitors, primary screen, cell-based, beta-arrestin, luminescence, CHO-K1 PathHunter, 1536-well; C-X-C chemokine receptor type 6 (Homo sapiens), O00574; inhibition, % at 20 µM; 360,000 compounds, 0.36% hits; AID 602244, 2012; in the data active = inhibition above about 34%, passing the limit was not always enough;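 note: antagonist mode with CXCL16 agonist at 10 nM final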
APJ agonist – agonists of human apelin receptor APJ, primary screen, CHO-K1 cells, PathHunter beta-arrestin, luminescence; activation, % at 20 µM; 330,000 compounds, 0.11% hits; 0% DMSO wells, 100% apelin; P35414;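 active = activation more than six SD over the plate average, tested at 20 µM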
Target sequence (P35414 whole entry, looked up): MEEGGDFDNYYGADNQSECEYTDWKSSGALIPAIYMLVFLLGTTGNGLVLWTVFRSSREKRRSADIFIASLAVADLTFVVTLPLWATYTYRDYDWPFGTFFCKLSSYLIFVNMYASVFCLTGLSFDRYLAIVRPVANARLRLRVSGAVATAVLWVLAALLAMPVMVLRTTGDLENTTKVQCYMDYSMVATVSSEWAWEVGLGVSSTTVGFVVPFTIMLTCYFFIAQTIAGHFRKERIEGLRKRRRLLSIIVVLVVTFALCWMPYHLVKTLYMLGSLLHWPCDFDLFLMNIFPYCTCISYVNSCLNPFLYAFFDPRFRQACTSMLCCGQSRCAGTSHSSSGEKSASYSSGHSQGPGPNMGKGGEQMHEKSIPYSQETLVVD
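Assay system: CHO-K1 cells stably expressing ProLink-tagged human APJ and arrestin–beta-gal acceptor. Compound dosing: 20 µM single point, 1% DMSO. Times: 16-18 h seeding, 90 min dark compound exposure, 60 min detection. Detection: beta-gal luminescence. Evaluation: APJ–arrestin association signal. Controls: negative DMSO alone, positive Apelin-13 at 10 nM.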
APJ antag – antagonists of human apelin receptor APJ, primary screen, CHO-K1 cells, beta-arrestin complementation, luminescence | P35414 | inhibition, % at 20 µM | 330,000 compounds, 0.32% hits | AID 2521, 2010;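 active = inhibition above about 40% at 20 µM, limit read from the data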;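 note: cells challenged with 10 nM apelin-13 agonist together with compound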
CCR6 antagonist – CCR6 receptor antagonists, primary screen, cell-based, CHO-K1, luminescence, beta-arrestin, uHTS; C-C chemokine receptor type 6 (Homo sapiens), P51684; CHO-K1 CCR6 PathHunter beta-arrestin, CCL20-stimulated; inhibition, % at 20 µM; 340,000 compounds, 0.49% hits; AID 493098, 2011;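 active = compounds whose inhibition of the agonist-driven luminescence signal at 20 µM reaches about 50%, limit read from the data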;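 note: cells stimulated with CCL20 at 14 nM final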
EBI2 block – EBI2 receptor antagonists, beta-arrestin recruitment, primary screen, cell-based, luminescence, 7a,25-OHC stimulation, uHTS; 360,000 compounds, 0.81% hits; inhibition, % at 5 µM; G-protein coupled receptor 183 (Homo sapiens), P32249; 7a,25-OHC stimulated; in the data active = inhibition above about 38%;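 note: enzyme fragment complementation signal reports receptor beta-arrestin coupling in cells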
APJ antag conf – APJ antagonists blocking beta-arrestin recruitment, confirmation, cell-based, luminescence, single concentration, uHTS hits; shares compounds with APJ antag; inhibition, % at 20 µM; antagonist mode; 950 compounds, 66% hits; in the data active = inhibition above about 50%
A number is an active result; – = inactive; · = not tested or not shown.

SMILES	CXCR6 inh	APJ agonist	APJ antag	CCR6 antagonist	EBI2 block	APJ antag conf
COc1cc(/C=C(\C#N)C(=O)NCc2ccccc2)ccc1OCc1ccc(C(=O)O)cc1	–	–	–	–	–	·
O=C(O)C(c1ccccc1)N1C(=O)/C(=C\c2ccc(O)c(O)c2)SC1=S (stereo not drawn)	42	–	45	53	–	87
COc1ccc(S(=O)(=O)N2Cc3ccccc3CC2C(=O)N2CCOCC2)cc1OC (stereo not drawn)	–	–	–	–	–	·
CCOc1ccccc1NC(=O)COC(=O)COc1c(Cl)cc(Cl)c2ccc(C)nc12	–	–	–	–	–	·
COc1cc(/C=C2\C(=O)ON=C2c2ccccc2)cc(Br)c1O	–	–	43	58	–	95
O=[N+]([O-])c1c(Nc2cccc(O)c2)cc(Cl)c2nonc12	111	–	94	104	93	111
COc1ccc(CCNC(=O)c2nonc2N)cc1	–	–	–	–	–	·
O=C(OCC(=O)c1ccc(Cl)cc1Cl)c1ccccn1	–	–	62	–	–	89
CCCCn1nnnc1C(c1ccnc2ccccc12)N1CCN(C/C=C/c2ccccc2)CC1 (stereo not drawn)	–	·	·	·	–	·
O=C(O)c1cc([N+](=O)[O-])ccc1N1CCCCC1	–	–	–	–	–	·
COc1ccc(-c2noc(CN3CCN(c4ccccc4)CC3)n2)cc1	–	–	–	–	–	·
CC(=O)Nc1ccc(Cc2ccc3[nH]c(=O)cc(C)c3c2)cc1	·	–	44	·	·	–
c1ccc(-c2nc(N3CCCCCC3)c3ccccc3n2)nc1	–	–	49	–	–	62
Cn1cccc1Cc1nnc(SCC(=O)NCc2ccc(F)cc2)n1-c1ccc(F)cc1	–	–	58	–	–	–
COc1ccccc1CNC(=O)COC(=O)C1CC1	–	–	–	–	–	·
CC1=NN(c2ccc(C)cc2)C(=O)/C1=C\C=C\c1ccccc1	–	–	–	–	–	·
CCOc1cc(/C=C2/SC(=S)N(CC3CCCO3)C2=O)ccc1O (stereo not drawn)	51	–	48	67	–	101
Cc1ccc(C(=O)Sc2cccccc2=O)cc1	84	–	85	92	67	102
Cc1ccc(S(=O)(=O)Nc2cccc3cccnc23)c([N+](=O)[O-])c1	–	–	58	–	–	56
Cc1cccn2c(=O)c3cc(C(=O)NC4CCCCC4)c(=N)n(Cc4ccccc4)c3nc12	–	–	52	–	–	–
COC(=O)C1NN=C(C(=O)c2ccc(Cl)cc2)C1c1ccc(OC)cc1 (stereo not drawn)	–	–	65	58	–	81
COc1cccc(/C=N/NC(=O)c2ccc(OCc3cccc(Br)c3)cc2)c1	–	–	–	–	–	·
CC(C)(C)NC(=O)c1ccc2c(c1)C(=O)N(Cc1ccco1)C2=O	–	–	–	–	–	·
O=C1OC(c2ccc(F)cc2)=C/C1=C\c1ccc(O)cc1	–	–	43	52	–	74
CCCCNC(=O)CSc1nc2ccc(Nc3nc(N4CCOCC4)nc(N4CCOCC4)n3)cc2s1	–	–	–	–	–	·
SMILES	CXCR6 inh	APJ agonist	APJ antag	CCR6 antagonist	EBI2 block	APJ antag conf
O=S(=O)(c1cccc(Cl)c1Cl)N1CCCCC1	–	–	40	–	–	–
CCN(CC)c1ccc2nc3ccccc3[n+](CC)c2c1	–	–	–	–	–	·
Cc1ccc(NC(=S)NNC(=S)Nc2ccc(C)cc2)cc1	–	·	·	–	–	·
CCOc1ccc(N2CC(=O)SC2=S)cc1	–	–	–	–	–	·
O=C(C1=C(Nc2ccccc2)c2ccccc2S(=O)(=O)N1)c1ccccc1	–	–	45	70	–	72
O=Cc1cc2c(cc1[B-](F)(F)F)OCO2	–	·	·	–	–	·
O=S(=O)(O)c1cc(Cl)cc(N=Nc2ccc(O)cc2O)c1O	–	·	·	–	–	·
CC(C)NC(=O)c1sc2nc(-c3cccs3)cc(-c3cccs3)c2c1N	·	–	42	–	·	–
CC1=NN(c2ccccc2)C(=O)/C1=C/C=C/C=C/N(C)C	49	–	65	58	–	91
Cc1cccc(Oc2ncnc(N)c2[N+](=O)[O-])c1C	–	–	–	–	–	·
C/C(=N\Nc1nc2ccccc2[nH]1)c1cc2ccccc2o1	–	–	–	–	–	·
CN(Cc1c(O)ccc2c1oc(=O)c1ccccc12)C1CCCCC1	–	–	47	–	–	–
O=C1/C(=C\c2ccc(O)c(O)c2)SC(=S)N1Cc1ccccc1	52	–	56	71	–	100
CCCCn1nnnc1C(c1cc2ccccc2o1)N1CCCCC1 (stereo not drawn)	–	·	·	·	–	·
O=S(=O)(Nc1cccc2cccnc12)c1ccccc1	69	–	89	90	62	72
O=C(OCC(=O)c1ccc(Cl)cc1Cl)c1ccc2c(c1)C(=O)N(c1cccc3ncccc13)C2=O	–	–	56	–	–	73
O=C(CCCOc1ccccc1)Nc1cccc(S(=O)(=O)N2CCCCC2)c1	–	–	–	–	–	·
Cc1cc(C)c2sc(N(CCCN(C)C)C(=O)c3ccc(S(=O)(=O)N4CCCc5ccccc54)cc3)nc2c1	–	–	47	–	–	57
O=S(=O)(O)c1cc(O)c2c(O)c(N=Nc3cc(Cl)ccc3O)c(S(=O)(=O)O)cc2c1	–	–	40	60	–	70
COc1cc(/C=C2\SC(=S)N(N3CCOCC3)C2=O)ccc1O	40	–	51	–	–	70
CN(C)c1ccc(C(=O)c2ccc(O)cc2O)cc1	–	–	–	–	–	·
COc1cc(/C=C2/SC(=S)N(Cc3ccccc3)C2=O)ccc1O	–	–	47	59	–	103
CCOc1cc(/C=C2\SC(=S)N(C(C(=O)O)c3ccccc3)C2=O)ccc1O (stereo not drawn)	48	–	49	50	–	92
CCC(C)[C@H]1CNC(=O)C(=O)N1CCc1cccc2ccccc12 (stereo partly drawn)	–	·	·	·	–	·
O=S(=O)(N/N=C\c1ccc(-c2ccccc2Cl)o1)c1ccccc1	–	–	59	–	–	59
COc1cc(/C=C2\SC(=S)N(C(C(=O)O)c3ccccc3)C2=O)ccc1O (stereo not drawn)	42	–	50	–	–	91
COc1cc2c(cc1NC(=S)NC(=O)/C=C/c1ccc(OC)c(OC)c1)oc1ccccc12	–	·	·	–	–	·

Assay outcomes from PubChem BioAssay.
